We go through six molecules from PMC12746516 (Clinical Pharmacology and Therapeutics, 2025).

The subject of test [1] is HepG2 cells. Kind of test: Oxidative stress assay. The settings on record: HepG2, 24-hour incubation; for concentrations with significant increases in ROS: DHE fluorescence vs 0.2% DMSO. Type of test: cell-based. Put shortly:
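Intracellular ROS were read by dihydroethidium fluorescence and expressed as fold change versus 0.2% DMSO vehicle, with troglitazone as positive control. Nominal concentrations covered each compound's predicted plasma and liver Cmax (PBPK). Reported values come from the 24-hour exposure; a 1-hour exposure was also run. Plotted with standard deviation; significance by Kruskal–Wallis test.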

In test [2] the test system is HepG2 cells. Kind of test: Cellular respiration assay. The test is classed as cell-based. The settings on record: HepG2, 1-hour incubation; for decrease in OCR within predicted physiological range (in words): plasma Cmax to liver Cmax. Put shortly: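 HepG2 cells incubated 1 h with test compound (parent compounds or metabolites), then run on a Seahorse XFe96 per the Mito Stress Test Kit protocol. Baseline oxygen consumption rate is expressed as fold change versus 0.2% DMSO vehicle. The physiological range spans predicted plasma Cmax to predicted liver Cmax, from a PBPK model using the liver:blood Kp.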

A further test deals with human BSEP (Homo sapiens, UniProt O95342). The test is described as follows: BSEP inhibition, taurocholate uptake in HEK293 human BSEP vesicles. The test is classed as biochemical.
Sequence of human BSEP (O95342 whole entry): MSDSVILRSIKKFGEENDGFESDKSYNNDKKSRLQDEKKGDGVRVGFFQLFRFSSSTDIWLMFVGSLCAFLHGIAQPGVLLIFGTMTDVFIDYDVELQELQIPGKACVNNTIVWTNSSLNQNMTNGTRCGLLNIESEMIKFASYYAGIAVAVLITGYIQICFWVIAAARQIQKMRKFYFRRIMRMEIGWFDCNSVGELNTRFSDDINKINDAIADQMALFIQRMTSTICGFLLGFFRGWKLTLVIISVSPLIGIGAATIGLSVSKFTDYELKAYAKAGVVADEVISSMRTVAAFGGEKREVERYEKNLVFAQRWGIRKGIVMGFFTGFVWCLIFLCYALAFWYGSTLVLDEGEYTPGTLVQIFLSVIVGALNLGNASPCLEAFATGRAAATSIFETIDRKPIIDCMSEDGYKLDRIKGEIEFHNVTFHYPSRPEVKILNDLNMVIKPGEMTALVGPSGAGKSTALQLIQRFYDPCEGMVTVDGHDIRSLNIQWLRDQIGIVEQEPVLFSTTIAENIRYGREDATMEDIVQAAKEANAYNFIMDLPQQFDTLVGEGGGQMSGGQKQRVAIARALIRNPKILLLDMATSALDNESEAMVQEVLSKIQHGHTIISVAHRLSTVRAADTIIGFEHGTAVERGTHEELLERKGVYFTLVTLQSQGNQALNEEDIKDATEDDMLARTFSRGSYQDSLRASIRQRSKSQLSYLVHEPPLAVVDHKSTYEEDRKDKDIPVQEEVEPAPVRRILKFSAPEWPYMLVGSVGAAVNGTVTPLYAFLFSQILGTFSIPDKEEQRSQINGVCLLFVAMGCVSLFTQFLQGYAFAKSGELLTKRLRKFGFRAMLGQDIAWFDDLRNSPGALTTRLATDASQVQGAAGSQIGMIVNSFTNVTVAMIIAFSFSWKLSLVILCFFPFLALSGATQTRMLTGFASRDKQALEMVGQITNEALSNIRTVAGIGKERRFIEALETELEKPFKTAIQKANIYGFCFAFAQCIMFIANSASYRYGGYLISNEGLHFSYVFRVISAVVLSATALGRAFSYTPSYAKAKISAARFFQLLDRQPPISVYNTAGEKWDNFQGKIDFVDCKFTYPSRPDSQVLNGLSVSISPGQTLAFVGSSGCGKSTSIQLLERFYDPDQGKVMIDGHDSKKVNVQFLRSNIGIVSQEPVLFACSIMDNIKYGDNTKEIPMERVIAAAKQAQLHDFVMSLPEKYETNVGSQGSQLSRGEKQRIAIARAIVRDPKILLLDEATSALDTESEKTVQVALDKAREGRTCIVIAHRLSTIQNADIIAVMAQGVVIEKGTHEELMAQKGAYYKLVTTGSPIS
A further test has as its system GSH in the liver. Conditions: rats, intravenous administration; cited from earlier work.
The next test deals with liver GSH. Conditions: mice, intravenous, after a toxic dose of acetaminophen; cited from earlier work.

Take `[2H]C([2H])([2H])C(c1cc(C(C)(C)C)c(NC(=O)c2c[nH]c3ccccc3c2=O)cc1O)(C([2H])([2H])[2H])C([2H])([2H])[2H]` [Deutivacaftor, deutivacaftor]: in the test with HepG2 cells [1], the “magnitude of ROS increase compared with another compound (in words)” value was “nearly identical levels of ROS increases at the same concentrations as ivacaftor”. Also, in the test on HepG2 cells [2], the “decrease in OCR at 10 μM” value was ~ 50%.

As to `Cc1nn(C)cc1S(=O)(=O)NC(=O)c1ccc(-n2ccc(OCC(C)(C)C(F)(F)F)n2)nc1N1C[C@@H](C)CC1(C)C` [Elexacaftor, elexacaftor], the “concentrations with significant increases in ROS” value in the test on HepG2 cells [1] amounted to 40 µM. For the same molecule, the IC50 (as a rule, the concentration that inhibits the measured activity by half) at human BSEP turned out to be 37.1 µM. Besides, the “decrease in OCR within predicted physiological range (in words)” value in the test on HepG2 cells [2] is “induced a decrease in OCR”.

In the case of `CC(C)(C)c1cc(C(C)(C)C)c(NC(=O)c2c[nH]c3ccccc3c2=O)cc1O` [Ivacaftor, ivacaftor], the “magnitude of ROS increase compared with another compound (in words)” value with HepG2 cells [1] was “matched or surpassed that of the positive control, troglitazone”. In addition, the IC50 on human BSEP was above 100 µM. In addition, in the test on HepG2 cells [2], the “decrease in OCR at 10 μM” value was ~ 50% and the “decrease in OCR within predicted physiological range (in words)” value is “induced the most prominent decrease in OCR”.

Consider `CC(C)(C)c1cc(C(C)(C)CO)c(O)cc1NC(=O)c1c[nH]c2ccccc2c1=O` [M1 ivacaftor], for which the “concentrations with significant increases in ROS” value in the test with HepG2 cells [1] amounted to 100 µM. Moreover, in the test with HepG2 cells [2], the “decrease in OCR within predicted physiological range (in words)” value was “did not induce any notable decrease”.

With `CC(=O)N[C@@H](CS)C(=O)O` [NAC, n‐acetyl cysteine], the “increase in levels of GSH in the liver” value in the test on GSH in the liver is 50%. Moreover, in the test on liver GSH, the “recovery of liver GSH compared with untreated values” is 75% and the “recovery of mitochondrial GSH compared with untreated values” is given as 45%.

`CC(C)(CO)c1cc2cc(NC(=O)C3(c4ccc5c(c4)OC(F)(F)O5)CC3)c(F)cc2n1C[C@@H](O)CO` [Tezacaftor, tezacaftor] came in with an IC50 at human BSEP above 100 µM. Also, in the test with HepG2 cells [2], the “decrease in OCR within predicted physiological range (in words)” value is on record as “did not induce a notable decrease in OCR”.
